# A selection: hits, their analogues and other compounds. The true share with any hit is near 8.9%.
# HSV replic up – enhancers of HSV replication in host cells, fold increase, host cell viability. HSV replication augmentation in cells. maximum fold increase. actives 0.005% (n = 220,000). AID 1956, 2009; in the data active means maximum fold increase above about 1.5; tested in PC3 cells
# b-catenin transl – modulators of beta-catenin nuclear translocation, primary screen, imaging, HeLa cells, immunofluorescence, high-content | nuclear translocation activity, % at 5 µM | actives 0.3% (n = 190,000);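 active means nuclear translocation activity above 50% at 5 µM, with a well cell count of 50 or more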;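 further: per-cell ratio of nuclear to cytoplasmic median beta-catenin stain intensity; plate controls were DMSO negative control for no effect and GSK-3 inhibitor IX positive control for full effect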
#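 Test system: HeLa cells, endogenous beta-catenin; Compound: single 5 µM dose plus 0.02–20 µM confirmation series; Times: compound exposure 24 h at 37°C; Signal: fluorescence imaging of beta-catenin antibody stain plus DAPI; Read-out: % activation, nuclear-to-cytoplasmic median beta-catenin signal ratio per cell.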
# Dynein cargo inh – inhibitors of GR-EGFP nuclear translocation, primary screen, dynein cargo transport inhibitor project, imaging, high-content, 3617.4 mouse cells. test concentration mostly 20 µM; stimulated with dexamethasone, 1 µM; active compounds read low. actives 0.47% (n = 220,000). z-score, hits read low. AID 1381, 2008;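 active means plate z-score of nuclear minus cytoplasmic receptor signal below a set negative limit, without overly bright fluorescence or cell loss, cut at about -3.5 in these data, passing the limit was not always enough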;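 further: z-score of nuclear minus cytoplasmic ring GR-EGFP intensity difference per well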
#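 medium = tetracycline-free induction medium containing charcoal-stripped FBS | also added = 1.0 µM final dexamethasone stimulus | schedule = 48 h induction, 1 h compound, 30 min dex at 37 °C | technique = fixed, Hoechst-stained cells imaged at 10x for EGFP | measure = GR-EGFP nuclear translocation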
# Lmaj promast – Leishmania major promastigote growth inhibition, primary screen; actives 9% (n = 200,000); inhibition, % at 10 µM; Leishmania major promastigotes, resazurin fluorescence viability; AID 1063, 2008; in the data active means inhibition above about 50%;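 further: promastigotes grown with compound for 44 hours at 28 °C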
# MT stabilizer – microtubule stabilizers in HeLa cells, primary screen, imaging, high-content imaging; HeLa tubulin immunostaining HCS, 24 h; share of cells brighter than vehicle mean+2SD; % tubulin-high responders, % at 10 µM; actives 0.83% (n = 200,000); AID 2205, 2009;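 active means plate Z-score above 3 for both tubulin-high and condensed-nucleus cell shares, with cell loss under 80%, at 10 µM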;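 further: anti alpha tubulin signal scored within the nucleus-defined area of each cell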
# Starred values were filed as active, the others as inactive; i = inactive; ? = inconclusive; . = no result given.
SMILES,HSV replic up,b-catenin transl,Dynein cargo inh,Lmaj promast,MT stabilizer
CCCCN(CC)CCCNC(=O)c1csc2c1CCCCC2,i,-3,1.2,87*,3
Cc1ccc(NC(=O)C2CCN(c3cnccn3)CC2)cc1C,i,1,-0.32,89*,2
Cc1c(C(=O)C(=O)N2CC=C(c3ccccc3)CC2)c2ccccc2n1C,?,62*,-0.54,0,15
Cc1nnc(SCC(=O)Nc2sc3c(c2C(=O)c2ccccc2)CCCC3)s1,i,-1,0.098,89*,1
COc1ccccc1NC(=S)NNC(=O)c1nn(C)cc1Cl,i,-2,0.2,-5,2
COc1ccc(-n2cc(C#N)c(=O)n(Cc3ccc(F)cc3)c2=O)cc1,i,31,-0.7,13,24*
Cc1cc(C)c(S(=O)(=O)N2CCN(c3ccc([N+](=O)[O-])c(-n4nc(C)cc4C)c3)CC2)c(C)c1,i,-1,4.7,59*,1
Cc1ccc(/C=C2\SC(=S)N(CCCC(=O)Nc3ccccn3)C2=O)cc1,i,-1,0.15,0,2
c1ccc(-c2ccccc2OCCOCCN2CCNCC2)cc1,i,0,-0.95,82*,4
COC(=O)c1ccc(NC(=O)CN2CCN(c3ccc(Cl)cc3)CC2)cc1,i,1,-0.062,-4,3
CCOC(=O)c1cc([N+](=O)[O-])c([N+](=O)[O-])cc1NC(C)=O,i,3,1.6,71*,4
Oc1c(N=NC(=S)Nc2ccccc2F)c2ccccc2n1Cc1ccccc1Cl,i,3,1.1,84*,3
COc1cccc(C2=CC(c3cc(OC)ccc3OC)n3nnnc3N2)c1 (stereo not given),.,-2,0.76,92*,27*
CC(C)n1c(SCC(=O)N2c3ccccc3CCc3ccccc32)nc2c1c(=O)n(C)c(=O)n2C,.,.,0.15,5,5
CN(C)c1ccc(C(=S)N2CCN(Cc3ccccc3)CC2)cc1,i,-1,-0.15,20,2
COCCn1c(C)cc(C2=NNC(=Nc3ccc(Cl)cc3Cl)SC2)c1C,i,-2,0.88,4,4
O=C(Cn1nc(C(=O)O)c2ccccc2c1=O)Nc1ccc2c(c1)OCO2,i,-4,0.57,.,.
COc1cc2c(cc1OC)C(c1cccs1)N(C(=O)C(C)C)CC2 (stereo not given),i,-1,-0.17,73*,6
Cc1ccccc1NC(=O)C1Cc2ccccc2CN1C(=O)OCc1ccccc1 (stereo not given),i,-5,-0.55,92*,2
CN1CCN(c2ccc(C(=O)c3ccc(F)cc3)cc2)CC1,i,-4,-0.15,68*,2
CCOc1ccc(NS(=O)(=O)c2ccc3[nH]c(=O)oc3c2)cc1,i,.,0.21,-5,4
CCOc1ccccc1CNc1ccc(O)cc1,i,1,-1.1,22,5
CCOc1ccc(S(N)(=O)=O)cc1-c1nc2c(C(C)(C)C)nn(C)c2c(=O)[nH]1,i,0,-0.021,.,.
Cc1ccc(/C(N)=N/OC(=O)N2c3ccccc3Sc3ccccc32)cc1,i,.,1.2,100*,4
CN1/C(=C/C(=S)NC(=O)C2(C)CC2(Cl)Cl)C(C)(C)c2ccccc21 (stereo not given),i,5,-0.74,51*,3
SMILES,HSV replic up,b-catenin transl,Dynein cargo inh,Lmaj promast,MT stabilizer
CCC(C(=O)OCC(=O)Nc1ccc(Cl)c(S(=O)(=O)N(C)C)c1)c1ccccc1 (stereo not given),i,-1,-0.085,62*,1
O=C(NCCOc1ccc(Cl)cc1)C1CCCCC1,i,-2,-0.61,-8,8
CNC(=O)CCn1nc(-c2ccc(Cl)cc2)c2ccccc2c1=O,i,1,-0.092,0,3
COc1ccc(-c2sc(NC(C)=O)nc2-c2ccccc2)cc1,i,-2,-0.68,66*,2
O=C(NCC1CCCO1)C(=O)NCC(c1ccco1)N1CCN(c2ccccc2F)CC1 (stereo not given),i,2,-0.63,53*,3
CC(=O)NC(=S)Nc1ccc(S(=O)(=O)N(C)Cc2ccccc2)cc1,i,1,-0.56,11,1
CCS(=O)(=O)Nc1ccc(C2=NN(C(=S)Nc3ccccc3)C(c3ccco3)C2)cc1 (stereo not given),i,0,-0.0062,13,22*
CN(c1ccccc1)c1nc(N)c([N+](=O)[O-])c(NCc2ccccc2)n1,i,0,0.44,.,.
Nc1ncnc2c1CCC2,i,-3,-0.025,-1,2

# Assay outcomes as filed in PubChem.
